# Experimental data: ChEMBL document CHEMBL1268911, “Novel agonists and antagonists for human protease activated receptor 2” (J Med Chem, 2010)
# Activity calls are given as the source filed them. The rule behind the calls is not given here.
# Target: T1, Proteinase-activated receptor 2 (Homo sapiens, UniProt P55085)
# T1 sequence (P55085 whole entry): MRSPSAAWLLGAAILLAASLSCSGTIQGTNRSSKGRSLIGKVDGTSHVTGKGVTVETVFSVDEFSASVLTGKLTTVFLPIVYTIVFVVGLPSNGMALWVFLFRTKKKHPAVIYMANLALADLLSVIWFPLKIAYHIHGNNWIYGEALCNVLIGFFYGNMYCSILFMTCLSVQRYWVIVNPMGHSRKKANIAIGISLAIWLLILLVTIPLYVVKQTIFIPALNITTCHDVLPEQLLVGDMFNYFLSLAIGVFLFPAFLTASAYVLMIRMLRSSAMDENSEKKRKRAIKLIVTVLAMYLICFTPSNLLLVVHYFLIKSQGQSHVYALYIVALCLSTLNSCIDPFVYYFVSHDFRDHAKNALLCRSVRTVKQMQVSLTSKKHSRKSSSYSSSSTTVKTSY
# Test: Agonist activity at human PAR2 receptor in HEK293 cells assessed as induction of intracellular calcium release
# Format: functional, cell-based
# Conditions: not given
row,Compound,EC50
1,CC[C@H](C)[C@H](NC(=O)[C@H](CC1CCCCC1)NC(=O)c1cnccn1)C(N)=O,> 100 µM
2,CC[C@H](C)[C@H](NC(=O)[C@H](CC1CCCCC1)NC(=O)c1ccco1)C(N)=O,> 50 µM
3,CC[C@H](C)[C@H](NC(=O)[C@H](CC1CCCCC1)NC(=O)c1coc(C)n1)C(N)=O,> 100 µM

# Target: T1, Proteinase-activated receptor 2
# Test: Agonist activity at PAR2 receptor in human HT-29 cells assessed as induction of intracellular calcium release
# Format: functional, cell-based
# Conditions: not given
row,Compound,EC50
1,CC[C@H](C)[C@H](NC(=O)[C@H](CC1CCCCC1)NC(=O)c1ccno1)C(=O)Nc1cccc(C(=O)N2CCC(CN)CC2)c1,2.2 µM
2,CC[C@H](C)[C@H](NC(=O)[C@H](CC1CCCCC1)NC(=O)c1ccno1)C(=O)N1CCCC(C(=O)N2CCC(CN)CC2)C1 (stereo partly specified),17.1 µM
3,CC[C@H](C)[C@H](NC(=O)[C@H](CC1CCCCC1)NC(=O)c1ccno1)C(=O)N1CCCCC1C(=O)N1CCC(CN)CC1 (stereo partly specified),7.1 µM
4,CC[C@H](C)[C@H](NC(=O)[C@H](CC1CCCCC1)NC(=O)c1ccno1)C(=O)NCc1ccc(C(=O)N2CCC(CN)CC2)cc1,1.1 µM
5,CC[C@H](C)[C@H](NC(=O)[C@H](CC1CCCCC1)NC(=O)c1ccno1)C(=O)NC1CCN([C@@H](CC(C)C)C(=O)N2CCC(CN)CC2)C1=O (stereo partly specified),13.5 µM
6,CC[C@H](C)[C@H](NC(=O)[C@H](CC1CCCCC1)NC(=O)c1ccno1)C(=O)Nc1ccc(C(=O)N2CCC(CN)CC2)cc1,> 50 µM
7,CC[C@H](C)[C@H](NC(=O)[C@H](CC1CCCCC1)NC(=O)c1ccno1)C(=O)N1CCC(C(=O)N2CCC(CN)CC2)CC1,13.7 µM

# Same assay, conditions: ht-29
row,Compound,EC50
1,CC[C@H](C)[C@H](NC(=O)[C@H](CC1CCCCC1)NC(=O)c1ccno1)C(=O)N[C@H]1CCC2SC[C@@H](C(=O)N3CCC(CN)CC3)N2C1=O (stereo partly specified),6.1 µM

# Target: T2, Proteinase-activated receptor 1 (Homo sapiens) (UniProt P25116)
# T2 sequence (whole entry): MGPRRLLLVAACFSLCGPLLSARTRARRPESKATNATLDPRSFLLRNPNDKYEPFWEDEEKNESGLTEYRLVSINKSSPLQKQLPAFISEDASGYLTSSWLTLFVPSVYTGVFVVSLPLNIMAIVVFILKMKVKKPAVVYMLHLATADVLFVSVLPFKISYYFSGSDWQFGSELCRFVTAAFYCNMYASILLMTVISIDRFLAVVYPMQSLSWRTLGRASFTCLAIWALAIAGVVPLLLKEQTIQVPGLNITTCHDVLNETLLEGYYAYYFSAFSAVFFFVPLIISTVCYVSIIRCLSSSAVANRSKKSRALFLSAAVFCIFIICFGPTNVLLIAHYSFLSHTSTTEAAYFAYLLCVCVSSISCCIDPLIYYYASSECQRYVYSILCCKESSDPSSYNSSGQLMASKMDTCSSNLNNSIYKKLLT
# Test: Agonist activity at human PAR1 receptor in HEK293 cells relative to TFLLR-NH2
# Format: functional, cell-based
# Conditions: not given
row,Compound,Activity
1,CC[C@H](C)[C@H](NC(=O)[C@H](Cc1ccccc1)NC(=O)c1ccco1)C(N)=O,Active

# Target: Proteinase-activated receptor 2 (Homo sapiens) (UniProt P55085)
# Test: Antagonist activity at PAR2 receptor in human HT-29 cells assessed as inhibition of intracellular calcium release at 50 uM relative to SLIGRLI-NH2
# Format: functional, cell-based
# Conditions: not given
# In short: (§1)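 Single-point inhibition in Fluo-3-loaded HT29 cells. Antagonist was given at 5 or 50 μM before 2.5 μM SLIGRLI-NH2. Calcium efflux was read as fluorescence and expressed as percent inhibition, with 100% meaning complete block.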
row,Compound,inhibition
1,CC[C@H](C)[C@H](NC(=O)[C@H](CC1CCCCC1)NC(=O)c1ccno1)C(=O)N1CCC2(CCc3ccccc32)CC1,Active

# Target: Proteinase-activated receptor 2 (Homo sapiens) (UniProt P55085)
# Test: Antagonist activity at PAR2 receptor in human HT-29 cells assessed as inhibition of intracellular calcium release at 5 uM relative to SLIGRLI-NH2
# Format: functional, cell-based
# Design: scale not given: the % may be the effect or the level left
# Conditions: not given
# In short: as §1
row,Compound,Activity
1,CC[C@H](C)[C@H](NC(=O)[C@H](CC1CCCCC1)NC(=O)c1ccno1)C(=O)N1CCC2(CCc3ccccc32)CC1,40%
2,CC[C@H](C)[C@H](NC(=O)[C@H](CC1CCCCC1)NC(=O)c1ccno1)C(=O)N1CCN(c2ccccc2)CC1,40%
3,CC[C@H](C)[C@H](NC(=O)[C@H](CC1CCCCC1)NC(=O)c1ccno1)C(=O)N1CCc2ccccc2C1,40%
4,CC[C@H](C)[C@H](NC(=O)[C@H](CC1CCCCC1)NC(=O)c1ccno1)C(=O)N1CCN(c2ccccc2C)CC1,40%
5,CC[C@H](C)[C@H](NC(=O)[C@H](CC1CCCCC1)NC(=O)c1ccno1)C(=O)Nc1cccc2ccccc12,40%
6,CC[C@H](C)[C@H](NC(=O)[C@H](CC1CCCCC1)NC(=O)c1ccno1)C(=O)Nc1ccccc1-c1ccccc1,40%

# Target: Proteinase-activated receptor 2 (Homo sapiens) (UniProt P55085)
# Test: Agonist activity at PAR2 receptor in human HT-29 cells assessed as induction of intracellular calcium release at 1 uM relative to SLIGRLI-NH2
# Format: functional, cell-based
# Conditions: not given
# In short: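 HT29 cells, Fluo-3 AM loaded, in HBSS/HEPES/probenecid buffer pH 7.4 with 2% DMSO final. Each agonist given once at 1 μM. Fluorescence (ex 495/em 520 nm) was read over 60 s after addition, and iCa2+ release was compared with SLIGRLI-NH2.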
row,Compound,Activity
1,CC[C@H](C)[C@H](NC(=O)[C@H](CC1CCCCC1)NC(=O)c1ccno1)C(=O)NCCCCC(=O)N1CCC(CN)CC1,181%
2,"CC[C@H](C)C(NC(=O)[C@H](CC1CCCCC1)NC(=O)c1ccno1)C(=O)NCCC(=O)NCc1cccnc1 (single isomer, unassigned)",122%
3,CC[C@H](C)[C@H](NC(=O)[C@H](CC1CCCCC1)NC(=O)c1ccno1)C(=O)NCCCCCN,60%
4,CC[C@H](C)[C@H](NC(=O)[C@H](CC1CCCCC1)NC(=O)c1ccno1)C(=O)NCCC(=O)Nc1ccc(CCN)cc1,130%
5,CC[C@H](C)[C@H](NC(=O)[C@H](CC1CCCCC1)NC(=O)c1ccno1)C(=O)NCCCCC(=O)NCc1cccnc1,130%
6,CC[C@H](C)[C@H](NC(=O)[C@H](CC1CCCCC1)NC(=O)c1ccno1)C(=O)NCCCCC(=O)Nc1ccc(CCN)cc1,142%
7,CC[C@H](C)[C@H](NC(=O)[C@H](CC1CCCCC1)NC(=O)c1ccno1)C(=O)NCCCN,57%
8,CC[C@H](C)[C@H](NC(=O)[C@H](CC1CCCCC1)NC(=O)c1ccno1)C(=O)NCCC(=O)N1CCC(CN)CC1,97%

# Target: T1, Proteinase-activated receptor 2
# Test: Antagonist activity at PAR2 receptor in human HT-29 cells assessed as inhibition of intracellular calcium release
# Format: functional, cell-based
# Conditions: read-out: IC50
row,Compound,IC50
1,CC[C@H](C)[C@H](NC(=O)[C@H](CC1CCCCC1)NC(=O)c1ccno1)C(=O)Nc1ccc(CC(=O)N2CCOCC2)cc1,57 µM

# Same assay, conditions: read-out: pIC50 (converted)
row,Compound,IC50
1,CC[C@H](C)[C@H](NC(=O)[C@H](CC1CCCCC1)NC(=O)c1ccno1)C(=O)N1CCC2(CCc3ccccc32)CC1,7.94 µM

# Target: Proteinase-activated receptor 2 (Homo sapiens) (UniProt P55085)
# Test: Agonist activity at PAR2 receptor in human HT-29 cells assessed as induction of intracellular calcium release at 50 uM relative to […]
# Format: functional, cell-based
# Conditions: not given
# In short: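 HT29 cells loaded with Fluo-3 AM in HBSS/HEPES/probenecid, pH 7.4. Compounds were tested at one concentration, 50 μM, and Ca2+ release (ex 495/em 520 nm, 60 s read) was expressed relative to 2-furoyl-LIGRLI-NH2 at the same concentration.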
row,Compound,Activity
1,CC[C@H](C)[C@H](NC(=O)[C@H](CC(C)C)NC(=O)c1ccco1)C(N)=O,38%
2,CC(C)C[C@H](NC(=O)c1ccco1)C(=O)N[C@@H](CC1CCCCC1)C(N)=O,43%
3,CC(C)C[C@H](NC(=O)c1ccco1)C(=O)N[C@@H](Cc1ccc(F)cc1)C(N)=O,19%
4,CC(C)C[C@H](NC(=O)c1ccco1)C(=O)N[C@@H](Cc1ccccc1)C(N)=O,22%
5,CC[C@H](C)[C@H](NC(=O)[C@@H](NC(=O)c1ccco1)C1CCCCC1)C(N)=O,12%
6,CC[C@H](C)[C@H](NC(=O)[C@H](CC1CCCCC1)NC(=O)c1ccco1)C(N)=O,58%
7,CC[C@H](C)[C@H](NC(=O)[C@H](Cc1ccccc1)NC(=O)c1ccco1)C(N)=O,67%
